Columns and labels:
P388/S [1] = experiment: Antitumor activity against mouse P388/S cells allografted in CD2F1 mouse assessed as increase in host lifespan at 0.36 mg/kg, ip administered on days 1, 5 and 9; assay type: functional; settings: route intraperitoneal
Method in brief: (§1)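 Groups of eight male CD2F1 mice bearing P388 leukemia, run at NCI. Sulfate salts given ip on days 1, 5 and 9. Read-out is percent increase in lifespan.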

P388/VCR [2] = experiment: Antitumor activity against mouse P388/VCR cells allografted in CD2F1 mouse assessed as increase in host lifespan at 0.36 mg/kg, ip administered on days 1, 5 and 9; assay type: functional; settings: route intraperitoneal; method in brief: as §1
P388/S [3] = experiment: Antitumor activity against mouse P388/S cells allografted in CD2F1 mouse assessed as increase in host lifespan at 1.67 mg/kg, ip administered on days 1, 5 and 9; assay type: functional; settings: route intraperitoneal; method in brief: as §1
Mus musculus [4] = experiment: Toxicity in CD2F1 mouse allografted with mouse P388/VCR cells at 1.67 mg/kg, ip administered on days 1, 5 and 9; assay type: organism-based; parameters: dose 1.67 mg/kg, route intraperitoneal; settings: in vivo
[5] = Toxicity in iv dosed mouse assessed as lethality; assay type: organism-based; settings: in vivo
[6] = Antitumor activity against mouse P1534 cells allografted in DBA2 mouse assessed as tumor growth inhibition at 0.10 mg/kg, ip administered daily for 8 to 10 days; assay type: functional; settings: route intraperitoneal, read-out: TGI
Method in brief: (§2)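 P1534(J) leukemia implanted sc in DBA2 mice; sulfate salts dosed ip daily for 8–10 days. Growth inhibition scored –, 0–25%; +, 26–50%; ++, 51–75%; +++, 76–100%; T, lethal to ≥5 of 10 animals per group. Average of one or more tests.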

CHO [7] = experiment: Mitotic arrest in CHO cells assessed as increase in cell accumulation at 0.002 ug/ml; assay type: functional, Cricetulus griseus
Method in brief: (§3)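 Chinese hamster ovary cells in tissue culture, scored for mitotic arrest as increase in cells in mitotic arrest over control: +++, 40–50%; ++, 15–40%; +, 10–15%; ±, 7–10%; –, 3–7%. Cytotoxicity noted separately.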

P388/VCR [8] = experiment: Antitumor activity against mouse P388/VCR cells allografted in B6D2F1 mouse assessed as increase in host lifespan at 1.20 mg/kg, ip administered on days 1, 5 and 9; assay type: functional; settings: dose 1.2 mg/kg; route intraperitoneal
Method in brief: (§4)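 P388/VCR leukemia in groups of 10 B6D2F1 mice, run at Lilly using the cell strain received from NCI. Sulfate salts given ip on days 1, 5 and 9. Read-out is percent increase in lifespan.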

P388/S [9] = experiment: Antitumor activity against mouse P388/S cells allografted in CD2F1 mouse assessed as increase in host lifespan at 0.60 mg/kg, ip administered on days 1, 5 and 9; assay type: functional; settings: dose 0.6 mg/kg; route intraperitoneal; method in brief: as §1
[10] = Antitumor activity against mouse P388/VCR/I/63 cells allografted in Dublin-CDF1 mouse assessed as day of host death at 1.5 mg/kg, ip administered on days 1, 5 and 9 (reference value: 10 days); assay type: functional; settings: route intraperitoneal
P388/VCR [11] = experiment: Antitumor activity against mouse P388/VCR cells allografted in B6D2F1 mouse assessed as increase in host lifespan at 0.60 mg/kg, ip administered on days 1, 5 and 9; assay type: functional; settings: dose 0.6 mg/kg; route intraperitoneal; method in brief: as §4
[12] = Antitumor activity against mouse P1534 cells allografted in DBA2 mouse assessed as tumor growth inhibition at 0.20 mg/kg, ip administered daily for 8 to 10 days; assay type: functional; settings: route intraperitoneal, read-out: TGI; method in brief: as §2
[13] = Antitumor activity against mouse P388/VCR/I/63 cells allografted in Dublin-CDF1 mouse assessed as increase in host lifespan at 1.5 mg/kg, ip administered on days 1, 5 and 9; assay type: functional; settings: route intraperitoneal
P388/S [14] = experiment: Antitumor activity against mouse P388/S cells allografted in CD2F1 mouse assessed as increase in host lifespan at 1.00 mg/kg, ip administered on days 1, 5 and 9; assay type: functional; settings: route intraperitoneal; method in brief: as §1
CHO [15] = experiment: Mitotic arrest in CHO cells assessed as increase in cell accumulation at 0.02 ug/ml; assay type: functional, Cricetulus griseus; method in brief: as §3
P388/VCR [16] = experiment: Antitumor activity against mouse P388/VCR cells allografted in CD2F1 mouse assessed as increase in host lifespan at 1.00 mg/kg, ip administered on days 1, 5 and 9; assay type: functional; settings: route intraperitoneal; method in brief: as §1
P388/VCR [17] = experiment: Antitumor activity against mouse P388/VCR cells allografted in CD2F1 mouse assessed as increase in host lifespan at 0.60 mg/kg, ip administered on days 1, 5 and 9; assay type: functional; settings: dose 0.6 mg/kg; route intraperitoneal; method in brief: as §1
[18] = Antitumor activity against mouse P1534 cells allografted in DBA2 mouse assessed as tumor growth inhibition at 0.25 mg/kg, ip administered daily for 8 to 10 days; assay type: functional; settings: route intraperitoneal, read-out: TGI; method in brief: as §2
CHO [19] = experiment: Cytotoxicity against CHO cells at 0.02 ug/ml; assay type: cell-based, Cricetulus griseus; settings: chinese hamster; method in brief: as §3
P388/VCR [20] = experiment: Antitumor activity against mouse P388/VCR cells allografted in B6D2F1 mouse assessed as increase in host lifespan at 0.90 mg/kg, ip administered on days 1, 5 and 9; assay type: functional; settings: dose 0.9 mg/kg; route intraperitoneal; method in brief: as §4
CHO [21] = experiment: Mitotic arrest in CHO cells assessed as increase in cell accumulation at 2 ug/ml; assay type: functional, Cricetulus griseus; method in brief: as §3
CHO [22] = experiment: Mitotic arrest in CHO cells assessed as increase in cell accumulation at 0.2 ug/ml; assay type: functional, Cricetulus griseus; method in brief: as §3
[23] = Antitumor activity against mouse Ridgway osteogenic sarcoma allografted in AKR mouse assessed as tumor growth inhibition at 0.40 mg/kg, ip administered daily for 8 to 10 days compound treatment commenced 8 days after tumor implantation; assay type: functional; settings: route intraperitoneal, read-out: TGI
[24] = Antitumor activity against mouse Ridgway osteogenic sarcoma allografted in AKR mouse assessed as tumor growth inhibition at 0.05 mg/kg, ip administered daily for 8 to 10 days compound treatment commenced 8 days after tumor implantation; assay type: functional; settings: route intraperitoneal, read-out: TGI
[25] = Antitumor activity against mouse Ridgway osteogenic sarcoma allografted in AKR mouse assessed as tumor growth inhibition at 0.20 mg/kg, ip administered daily for 8 to 10 days compound treatment commenced 8 days after tumor implantation; assay type: functional; settings: route intraperitoneal, read-out: TGI
[26] = Antitumor activity against mouse Gardner lymphosarcoma allografted in C3H mouse assessed as tumor growth inhibition at 0.05 mg/kg, ip administered daily for 8 to 10 days; assay type: functional; settings: route intraperitoneal, read-out: TGI
Method in brief: (§5)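 Gardner lymphosarcoma in C3H mice; sulfate salts unless noted, given ip daily for 8–10 days, treatment starting 8 days after tumor implantation. Tumor growth inhibition scored as –, 0–25%; +, 26–50%; ++, 51–75%; +++, 76–100%; T, lethal to ≥5 of 10 animals per group. Average of one or more tests.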

[27] = Antitumor activity against mouse Ridgway osteogenic sarcoma allografted in AKR mouse assessed as tumor growth inhibition at 0.30 mg/kg, ip administered daily for 8 to 10 days compound treatment commenced 8 days after tumor implantation; assay type: functional; settings: route intraperitoneal, read-out: TGI
Mus musculus [28] = experiment: Toxicity in C3H mouse allografted with mouse Gardner lymphosarcoma assessed as lethality at 0.5 mg/kg, ip administered daily for 8 to 10 days; assay type: organism-based; parameters: dose 0.5 mg/kg, route intraperitoneal; settings: in vivo
Method in brief: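 Tumor-bearing mice given sulfate salts ip daily for 8–10 days; values are the average of one or more tests. Toxic means lethal to ≥5 of 10 animals per group.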

[29] = Antitumor activity against mouse Gardner lymphosarcoma allografted in C3H mouse assessed as tumor growth inhibition at 0.40 mg/kg, ip administered daily for 8 to 10 days; assay type: functional; settings: route intraperitoneal, read-out: TGI; method in brief: as §5
[30] = Antitumor activity against mouse Gardner lymphosarcoma allografted in C3H mouse assessed as tumor growth inhibition at 0.10 mg/kg, ip administered daily for 8 to 10 days; assay type: functional; settings: route intraperitoneal, read-out: TGI; method in brief: as §5
Mus musculus [31] = experiment: Toxicity in mouse assessed as body weight at 0.5 mg/kg, ip administered twice per week for 4 weeks, then three doses per week for 3 weeks and finally six doses per week for 2 weeks measured at week 9 (reference value: 18.5 +/- 0.5 gms); settings: in vivo
[32] = Antitumor activity against mouse Gardner lymphosarcoma allografted in C3H mouse assessed as tumor growth inhibition at 0.30 mg/kg, ip administered daily for 8 to 10 days; assay type: functional; settings: route intraperitoneal, read-out: TGI; method in brief: as §5
[33] = Antitumor activity against mouse Gardner lymphosarcoma allografted in C3H mouse assessed as tumor growth inhibition at 0.20 mg/kg, ip administered daily for 8 to 10 days; assay type: functional; settings: route intraperitoneal, read-out: TGI; method in brief: as §5
[34] = Antitumor activity against mouse Ridgway osteogenic sarcoma allografted in AKR mouse assessed as tumor growth inhibition at 0.10 mg/kg, ip administered daily for 8 to 10 days compound treatment commenced 8 days after tumor implantation; assay type: functional; settings: route intraperitoneal, read-out: TGI

CC[C@]1(O)C[C@H]2CN(CCc3c([nH]c4ccccc34)[C@@](C(=O)OC)(c3cc4c(cc3OC)N(C=O)[C@H]3[C@@](O)(C(=O)OC)[C@H](OC(C)=O)[C@]5(CC)C=CCN6CC[C@]43[C@@H]65)C2)C1.O=S(=O)(O)O [VINCRISTINE SULFATE]
Activity (P388/S [1]): 83% | Activity (P388/VCR [2]): 0% | Activity (P388/S [3]): 96% | Activity (Mus musculus [4]): Toxic | LD50 [5]: 2.1 mg/kg | inhibition in vivo at 0.1 mg/kg [6]: 51% | Activity (CHO [7]): 10% | Activity (P388/VCR [8]): 0% | Activity (P388/S [9]): 83% | Activity [10]: 15 days | Activity (P388/VCR [11]): 5% | inhibition in vivo at 0.2 mg/kg [12]: 76% | Activity [13]: 50% | Activity (P388/S [14]): 138% | Activity (CHO [15]): 40% | Activity (P388/VCR [16]): 0% | Activity (P388/VCR [17]): 0% | inhibition in vivo at 0.25 mg/kg [18]: 76% | Activity (CHO [19]): Toxic | Activity (P388/VCR [20]): 0%

CC[C@]1(O)C[C@@H]2C[C@](C(=O)OC)(c3cc4c(cc3OC)N(C)[C@H]3[C@@](O)(C(N)=O)[C@H](O)[C@]5(CC)C=CCN6CC[C@]43[C@@H]65)c3[nH]c4ccccc4c3CC[N+]([O-])(C2)C1
Activity (CHO [21]): 15% | Activity (CHO [22]): 7%

CC[C@]1(O)C[C@H]2CN(CCc3c([nH]c4ccccc34)[C@@](C(=O)OC)(c3cc4c(cc3OC)N(C)[C@H]3[C@@](O)(C(=O)NC)[C@H](O)[C@]5(CC)C=CCN6CC[C@]43[C@@H]65)C2)C1.O=S(=O)(O)O
inhibition in vivo at 0.4 mg/kg [23]: 76% | inhibition in vivo at 0.05 mg/kg [24]: 0% | inhibition in vivo at 0.2 mg/kg [25]: 51% | inhibition in vivo at 0.05 mg/kg [26]: 0% | inhibition in vivo at 0.3 mg/kg [27]: 76% | Activity (Mus musculus [28]): Toxic | Activity (CHO [7]): 3% | inhibition in vivo at 0.4 mg/kg [29]: 76% | inhibition in vivo at 0.1 mg/kg [30]: 0% | Activity (Mus musculus [31]): 24.6 g | Activity (CHO [15]): 15% | inhibition in vivo at 0.3 mg/kg [32]: 76% | inhibition in vivo at 0.2 mg/kg [33]: 76% | inhibition in vivo at 0.1 mg/kg [34]: 0% | inhibition in vivo at 0.25 mg/kg [18]: 76%
